# Columns and labels:
# [1] = system: MDA-MB-231; experiment: cells; assay type: cell-based; conditions: Homo sapiens, MDA-MB-231, read-out: Antiproliferative effect IC50, MDA-MB-231
# [2] = system: RPMI-8226; experiment: cells; assay type: cell-based; conditions: Homo sapiens, RPMI-8226, read-out: Antiproliferative effect IC50, RPMI-8226
# [3] = target: JAK1 (Homo sapiens, UniProt P23458); experiment: Kinase inhibition assay; assay type: biochemical
# [4] = target: T1, HDAC6 (Homo sapiens, UniProt Q9UBN7); experiment: In vitro HDAC enzyme assay; assay type: biochemical
# T1 sequence (Q9UBN7 1-1215): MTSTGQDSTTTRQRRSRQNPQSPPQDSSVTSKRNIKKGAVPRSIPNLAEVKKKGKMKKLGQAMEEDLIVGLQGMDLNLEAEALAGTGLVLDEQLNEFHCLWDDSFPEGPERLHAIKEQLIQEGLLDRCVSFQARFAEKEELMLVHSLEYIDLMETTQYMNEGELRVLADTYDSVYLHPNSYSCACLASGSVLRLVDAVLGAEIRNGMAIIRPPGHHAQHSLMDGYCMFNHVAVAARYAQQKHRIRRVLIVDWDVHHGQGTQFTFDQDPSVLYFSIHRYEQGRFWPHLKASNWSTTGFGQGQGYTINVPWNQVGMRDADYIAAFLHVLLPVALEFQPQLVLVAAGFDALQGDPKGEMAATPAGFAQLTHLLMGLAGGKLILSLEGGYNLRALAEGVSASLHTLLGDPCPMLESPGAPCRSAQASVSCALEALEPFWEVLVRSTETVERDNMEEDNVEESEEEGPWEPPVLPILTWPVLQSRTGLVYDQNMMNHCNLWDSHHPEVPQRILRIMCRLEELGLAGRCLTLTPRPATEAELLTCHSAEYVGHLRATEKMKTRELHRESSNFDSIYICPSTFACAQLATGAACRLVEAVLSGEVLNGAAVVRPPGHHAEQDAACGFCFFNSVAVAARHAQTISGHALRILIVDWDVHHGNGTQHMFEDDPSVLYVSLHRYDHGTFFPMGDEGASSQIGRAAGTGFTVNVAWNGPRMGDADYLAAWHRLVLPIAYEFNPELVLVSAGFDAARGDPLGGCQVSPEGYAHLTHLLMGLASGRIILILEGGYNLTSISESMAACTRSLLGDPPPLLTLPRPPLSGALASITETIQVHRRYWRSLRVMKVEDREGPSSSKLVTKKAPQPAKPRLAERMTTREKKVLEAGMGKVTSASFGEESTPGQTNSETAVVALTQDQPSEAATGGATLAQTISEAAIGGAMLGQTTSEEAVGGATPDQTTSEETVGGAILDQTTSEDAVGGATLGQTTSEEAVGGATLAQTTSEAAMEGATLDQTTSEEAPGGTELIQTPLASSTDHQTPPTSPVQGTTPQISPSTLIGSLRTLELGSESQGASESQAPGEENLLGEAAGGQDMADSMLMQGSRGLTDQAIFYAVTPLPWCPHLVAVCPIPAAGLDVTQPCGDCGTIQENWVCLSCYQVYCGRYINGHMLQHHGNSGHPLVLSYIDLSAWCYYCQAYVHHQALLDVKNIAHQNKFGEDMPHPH
# [5] = Microsomal stability assay; assay type: in vitro ADME; conditions: human, human liver microsomes, pH 7.4
# Outline: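 Human liver microsomes at 0.8 mg/mL, with magnesium chloride and potassium phosphate buffer (pH 7.4), incubated with test compound at 0.5 μM. Mix prewarmed 5 min at 37 °C, then started with NADPH. Stopped at 0, 5, 10, 15, 30, 60 or 90 min with ice-cold ethyl acetate, spun 4000 rpm for 10 min at 4 °C. Supernatant analysed by LC-MS/MS and half-life determined.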
# Chain of JAK1 (P23458 whole entry): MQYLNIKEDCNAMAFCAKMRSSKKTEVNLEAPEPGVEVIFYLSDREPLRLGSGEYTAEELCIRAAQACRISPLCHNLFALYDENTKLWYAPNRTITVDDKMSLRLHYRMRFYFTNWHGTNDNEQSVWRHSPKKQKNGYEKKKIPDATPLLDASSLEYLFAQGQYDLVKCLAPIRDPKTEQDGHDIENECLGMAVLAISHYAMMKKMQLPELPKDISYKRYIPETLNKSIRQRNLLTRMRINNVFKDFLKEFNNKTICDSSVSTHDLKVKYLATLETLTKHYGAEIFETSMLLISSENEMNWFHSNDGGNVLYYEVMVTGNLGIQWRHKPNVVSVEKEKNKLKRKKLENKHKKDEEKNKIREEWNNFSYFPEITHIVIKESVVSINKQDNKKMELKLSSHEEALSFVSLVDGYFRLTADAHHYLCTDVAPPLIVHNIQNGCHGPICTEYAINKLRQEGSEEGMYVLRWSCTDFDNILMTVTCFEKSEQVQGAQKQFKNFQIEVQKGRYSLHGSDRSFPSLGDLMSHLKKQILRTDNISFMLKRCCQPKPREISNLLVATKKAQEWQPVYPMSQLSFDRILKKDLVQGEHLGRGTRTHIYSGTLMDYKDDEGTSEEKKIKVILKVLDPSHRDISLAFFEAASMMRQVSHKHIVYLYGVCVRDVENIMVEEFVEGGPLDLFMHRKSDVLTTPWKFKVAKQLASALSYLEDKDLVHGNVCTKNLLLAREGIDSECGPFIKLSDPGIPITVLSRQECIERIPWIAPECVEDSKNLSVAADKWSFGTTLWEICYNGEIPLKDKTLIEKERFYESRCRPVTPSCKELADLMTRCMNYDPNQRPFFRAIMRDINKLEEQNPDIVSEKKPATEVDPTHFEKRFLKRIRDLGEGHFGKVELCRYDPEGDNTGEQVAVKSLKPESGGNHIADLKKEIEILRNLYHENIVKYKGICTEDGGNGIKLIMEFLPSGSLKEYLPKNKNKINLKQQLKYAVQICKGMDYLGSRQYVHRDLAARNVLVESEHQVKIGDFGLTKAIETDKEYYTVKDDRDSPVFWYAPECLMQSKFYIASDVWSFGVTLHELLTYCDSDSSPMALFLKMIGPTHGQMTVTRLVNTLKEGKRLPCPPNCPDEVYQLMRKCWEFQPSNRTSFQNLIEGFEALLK
Compound,IC50 [1] [nM],IC50 [2] [nM],IC50 [3] [nM],IC50 [4] [nM],half-life at 0.5 μM [5] [min]
"O=C(NO)c1ccc(CNc2nc3cccc(-c4ccccc4)n3n2)cc1 [Compound 16a, N-hydroxy-4-(((5-phenyl-[1,2, 4]triazolo[1,5-a]pyridin-2-yl)amino)methyl)benzamide]",900 ± 30,460 ± 30,320 ± 18,9.5 ± 0.72,
"COc1ccc(-c2cccc3nc(NCc4ccc(C(=O)NO)cc4)nn23)cc1 [Compound 16b, N-hydroxy-4-(((5–(4-methoxyphenyl)-[1,2, 4]triazolo[1,5-a]pyridin-2-yl)amino)methyl)benzamide]",840 ± 40,290 ± 10,146 ± 8.5,8.75 ± 0.46,
"COc1cccc(-c2cccc3nc(NCc4ccc(C(=O)NO)cc4)nn23)c1 [Compound 16c, N-hydroxy-4-(((5–(3-methoxyphenyl)-[1,2, 4]triazolo[1,5-a]pyridin-2-yl)amino)methyl)benzamide]",950 ± 20,310 ± 20,190 ± 10,8.4 ± 0.39,
"COc1ccccc1-c1cccc2nc(NCc3ccc(C(=O)NO)cc3)nn12 [Compound 16d, N-hydroxy-4-(((5–(2-methoxyphenyl)-[1,2, 4]triazolo[1,5-a]pyridin-2-yl)amino)methyl)benzamide]",,,750 ± 30,10.2 ± 0.8,
"Cc1ccc(-c2cccc3nc(NCc4ccc(C(=O)NO)cc4)nn23)cc1 [Compound 16e, N-hydroxy-4-(((5-(p-tolyl)-[1,2, 4]triazolo[1,5-a]pyridin-2-yl)amino)methyl)benzamide]",,,304 ± 16,11 ± 0.7,
"Cc1cccc(-c2cccc3nc(NCc4ccc(C(=O)NO)cc4)nn23)c1 [Compound 16f, N-hydroxy-4-(((5-(m-tolyl)-[1,2, 4]triazolo[1,5-a]pyridin-2-yl)amino)methyl)benzamide]",,,315 ± 15,13.7 ± 0.88,
"Cc1ccccc1-c1cccc2nc(NCc3ccc(C(=O)NO)cc3)nn12 [Compound 16g, N-hydroxy-4-(((5-(o-tolyl)-[1,2, 4]triazolo[1,5-a]pyridin-2-yl)amino)methyl)benzamide]",,,550 ± 32,16 ± 1.1,
"O=C(NO)c1ccc(CNc2nc3cccc(-c4cccc(Cl)c4)n3n2)cc1 [Compound 16h, 4-(((5–(3-chlorophenyl)-[1,2, 4]triazolo[1,5-a]pyridin-2-yl)amino)methyl)-N-hydroxybenzamide]",,,365 ± 25,9.65 ± 0.23,
"O=C(NO)c1ccc(CNc2nc3cccc(-c4ccccc4Cl)n3n2)cc1 [Compound 16i, 4-(((5–(2-chlorophenyl)-[1,2, 4]triazolo[1,5-a]pyridin-2-yl)amino)methyl)-N-hydroxybenzamide]",,,400 ± 28,12.2 ± 0.3,
"O=C(NO)c1ccc(CNc2nc3cccc(-c4ccc(F)cc4)n3n2)cc1 [Compound 16j, 4-(((5–(4-fluorophenyl)-[1,2, 4]triazolo[1,5-a]pyridin-2-yl)amino)methyl)-N-hydroxybenzamide]",880 ± 60,280 ± 60,295 ± 16,8.9 ± 0.16,
"O=C(NO)c1ccc(CNc2nc3cccc(-c4ccc(Cl)c(Cl)c4)n3n2)cc1 [Compound 16k, 4-(((5–(3,4-dichlorophenyl)-[1,2, 4]triazolo[1,5-a]pyridin-2-yl)amino)methyl)-N-hydroxybenzamide]",,,390 ± 24,6.15 ± 0.12,
"O=C(NO)c1ccc(CNc2nc3cccc(-c4ccc(C(F)(F)F)cc4)n3n2)cc1 [Compound 16l, N-hydroxy-4-(((5–(4-(trifluoromethyl)phenyl)-[1,2, 4]triazolo[1,5-a]pyridin-2-yl)amino)methyl)benzamide]",,,460 ± 8,11.4 ± 0.88,
"O=C(NO)c1ccc(CNc2nc3cccc(-c4cc(C(F)(F)F)cc(C(F)(F)F)c4)n3n2)cc1 [Compound 16m, 4-(((5–(3,5-bis(trifluoromethyl)phenyl)-[1,2, 4]triazolo[1,5-a]pyridin-2-yl)amino)methyl)-N-hydroxybenzamide]",,,685 ± 50,20.5 ± 0.78,
"O=C(Nc1nc2cccc(-c3ccc(CN4CCS(=O)(=O)CC4)cc3)n2n1)C1CC1 [Filgotinib, reference compound]",27200 ± 1500,17500 ± 1000,,,
"O=C(CCCCCCC(=O)Nc1ccccc1)NO [SAHA, vorinostat, reference compound]",,,,,408

# From publication PMC11463018 (Journal of Enzyme Inhibition and Medicinal Chemistry, 2024)
